Reference: PubChem BioAssay
Values without a mark were called inactive. Records with an inconclusive call do not appear. Calls of active or inactive are those of the source.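 The calls were made as follows, unless noted: active = RAM network inhibition above 8.4% in each of two replicates, 3 SD over the compound average; inconclusive = above 8.4% inhibition in only one replicate; inactive = 8.4% inhibition or less in each replicate.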

Columns and labels:
[1] = OD615 S. cerevisiae growth inhibition, permissive medium, pilot counter-assay, permissive growth control for S. cerevisiae lifespan shortening project (AID 705;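 active = growth inhibition above 25% in both replicates, a cutoff set 3 SD above the mean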); settings: OD615, 24 h, at 10 µM, active compounds read high
Method in brief: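 Test system: Saccharomyces cerevisiae strain carrying genetically modified DeaD replicative-lifespan system; buffer or medium: SC raffinose/galactose permissive medium; dosing: one dose 10 µM, DMSO 0.25% final; times: 24 h exposure, 30 °C; measured by: OD at 615 nm; read-out basis: growth inhibition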

[2] = Restrictive medium S. cerevisiae growth inhibition, OD615, pilot screen of yeast lifespan reduction project, restrictive growth control (AID 706;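 active = growth inhibition above a set limit, 3 SD over mean compound inhibition, in both replicates, cut at about 43% in these data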;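 also: modified DeaD lifespan yeast strain shifted to restrictive glucose medium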); settings: OD615, 48 h, at 10 µM, active compounds read high
Method in brief: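 material = engineered S. cerevisiae DeaD strain | buffer or medium = glucose-based CSMM-D restrictive medium | dosing = one concentration, 10 µM final, 0.25% DMSO | schedule = 4 h pre-growth plus 48 h compound exposure, 30 °C | detection = OD615 absorbance reading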

[3] = viability gain of MRP-1-high H69AR cells under doxorubicin, pilot screen, MRP-1 activator project, CellTiter-Glo, duplicate (AID 807;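 active = viability increase at or above a cutoff of the median across tested compounds plus 3 SD, cut at about 8.5% in these data, passing the limit was not always enough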;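 also: compound pretreatment 18-22 h then 72 h combined with doxorubicin; 0% = doxorubicin alone and 100% = vehicle without doxorubicin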); settings: H69AR viability with doxorubicin, CellTiter-Glo luminescence; at 10 µM; active compounds read high
[4] = growth suppression of beta-catenin knockout HCT116, pilot screen, human colon tumor cells (AID 823;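 active = cell viability at or below a set limit in both duplicate runs, the limit being the all-compound median minus 4 SD, cut at about 23% in these data, passing the limit was not always enough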;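 also: 0% = wells killed by 20 µM Hyamine and 100% = untreated DMSO cell wells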); settings: CellTiter-Glo, 60 h, at 10 µM, active compounds read low
[5] = growth suppression of PTEN-deleted HCT116, pilot screen, cell-based, HCT116 clonal line, CellTiter-Glo (AID 824;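 active = viability at or below 27.92% in each of two runs, the all-compound median minus 4 SD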;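 also: 0% = 20 µM Hyamine control and 100% = vehicle cell control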); settings: 60 h, at 10 µM, active compounds read low
[6] = inhibitors of the yeast RAM network, pilot screen, dse1pr::URA3 reporter, 5-FOA selection (AID 869;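 active = inhibition over a set limit, the all-compound mean plus 3 SD, in both replicate runs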;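 also: 0% = DMSO wells with no growth and 100% = 10 µM 1-NA-PP1 with full growth; RAM network block rescues cells from 5-FOA so hits raise OD615 growth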); settings: S. cerevisiae dse1pr::URA3 5-FOA growth, OD615, 2 d; at 10 µM; active compounds read high; strain carries analog-sensitive mutant Cbk1 kinase
[7] = RAM signaling pathway blockade in yeast – S. cerevisiae, Pdr1DBD-CYC8 efflux-inhibited sensitized strain, primary screen (AID 1298);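 also: 0% = DMSO untreated cells without growth and 100% = 10 µM 1-NA-PP1 full growth; higher means more yeast growth rescued from 5-FOA killing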; settings: S. cerevisiae cbk1-as DSE1-URA3 strain, 5-FOA growth OD615, 2 d; at 50 µM; active compounds read high

| Compound | growth inhibition [1] | growth inhibition [2] | viability increase [3] | viability [4] | viability [5] | inhibition [6] | RAM network inhibition [7] |
| --- | --- | --- | --- | --- | --- | --- | --- |
| O=C(NCc1ccco1)C1c2ccccc2Oc2ccccc21 | -6.75% | 6.04% | -5.24% | 83.8% | 88.4% | 0.12% | 3.94% |
| O=C(NCCCn1ccnc1)c1cccc(S(=O)(=O)Nc2ccccc2F)c1 | -13.9% | -26.1% | -0.61% | 92.3% | 92.8% | 2.51% | 5.99% |
| CCc1c(C)nc(SCCOc2ccc(OC)cc2)[nH]c1=O | -12.6% | -9.17% | -0.04% | 108% | 93.9% | -0.015% | 1.64% |
| O=C(Nc1nnc(-c2ccccc2)o1)Nc1ccccc1Cl | -15.5% | -12% | -0.05% | 104% | 97.4% | 0.165% | 4.83% |
| Cc1cc(C)n2nc(Nc3ccccc3)cc2n1 | -3.93% | -10.7% | -4.34% | 90.1% | 89.7% | 1.97% | 4.89% |
| O=C1CN(C(=O)c2ccc(Br)o2)C(c2ccccc2)c2cc(Br)ccc2N1 (configuration not stated) | -9.54% | -12.8% | -8.1% | 58.3% | 55.6% | 4.09% | 6.05% |
| CCCNC(=O)NCCc1c(C)[nH]c2ccccc12 | 4.3% | -9.91% | -3.16% | 99.8% | 99% | 1.35% | 1.69% |
| Cc1ccc2oc(=O)c3cnn(CC(=O)NCCCOC(C)C)c3c2c1 | -9.03% | -7.34% | -2.72% | 106% | 94.2% | 1.87% | 8.19% |
| O=C(COc1ccc2c3c(c(=O)oc2c1)CCC3)c1ccc2c(c1)OCO2 | -8.44% | -1.49% | 2.35% | 63.2% | 65.1% | 2.27% | 7.83% |
| COc1ccc(C(CNC(=O)C2CC(=O)N(Cc3ccc(C)cc3)C2)N(C)C)cc1 (configuration not stated) | -1.76% | -7.34% | -0.21% | 96% | 95.7% | 1.3% | 1.64% |
| CCOc1ccc2[nH]c(C)c(CN3CCOCC3)c(=O)c2c1 | 0.82% | -5.17% | -1.13% | 96.5% | 99% | 1.96% | 2.56% |
| COC(=O)C(C)NC(=O)C1CCCN1S(=O)(=O)c1cc(C)c(Cl)cc1C (configuration not stated) | -5.19% | -6.72% | -1.54% | 93.8% | 94.9% | 0.935% | 0.4% |
| Cc1cccc(OCc2nnc(SCC(=O)Nc3ccc(C)c(C)c3)o2)c1 | -5.54% | 1.43% | -2.67% | 102% | 94.2% | 4.2% | 1.73% |
| CC(=O)c1ccc(OCC(O)CN2C(C)CCCC2C)cc1 (configuration not stated) | -1.28% | -5.97% | -0.1% | 97.8% | 98.1% | 0.78% | 1.46% |
| CC(=O)N1CCC(N(CCCOC(C)C)C(=O)Nc2ccc(Cl)cc2)CC1 | -2.75% | 0.145% | -0.86% | 93% | 95.9% | 0.365% | 3.16% |
| C=CCSc1nnc2nc3c(nn12)c1cc(C)ccc1n3CC=C | 10.7% | 51.1% (active) | -3.51% | 88% | 82.6% | 1.21% | 3.23% |
| COc1ccc(C2CC(C(F)(F)F)n3nc(C(=O)O)c(Cl)c3N2)cc1OC (configuration not stated) | -2.51% | -1.92% | 0.25% | 105% | 97.6% | 0.77% | 2.86% |
| COc1ccc(OC)c(Nc2cc(C)nc3nc(C)nn23)c1 | 0.505% | -0.375% | -5.35% | 65.5% | 57.4% | 1.67% | 5.24% |

| Compound | growth inhibition [1] | growth inhibition [2] | viability increase [3] | viability [4] | viability [5] | inhibition [6] | RAM network inhibition [7] |
| --- | --- | --- | --- | --- | --- | --- | --- |
| COc1ccc(C(=O)Nc2cc(=O)n(C)c(=O)n2C)cc1OC | -0.79% | 6.3% | -1.84% | 104% | 94.2% | 1.09% | -1.14% |
| Nc1c(C(=O)NCc2ccccc2)nnn1Cc1ccccc1 | -6.54% | 4.1% | 1.95% | 99.8% | 91.2% | 1.02% | 2.99% |
| O=C(c1ccco1)N1CCN(S(=O)(=O)c2cccc3nsnc23)CC1 | -10.9% | -21.4% | -0.16% | 99% | 99.7% | 0.6% | 5.06% |
| CC(=O)c1cc(CN2C(=O)CCC2=O)cs1 | -5.33% | -9.9% | -0.46% | 94.1% | 95.6% | 1.64% | 1.46% |
| N#CN=C1SCCS1 | -5.58% | -14.9% | -0.61% | 103% | 99% | 1.71% | 0.1% |
| CC1Cc2ccccc2N1C(=O)Cn1cnc2ccccc2c1=O (configuration not stated) | 3.42% | -17.3% | 0.12% | 99.4% | 93.3% | -0.455% | -0.47% |
| COC(=O)CC1SC(=O)NC1=Nc1ccccc1 (configuration not stated) | -7.63% | -0.1% | 0.96% | 106% | 89.1% | 1.42% | 4.94% |
| CN(C)/C=N/c1c(C#N)cnn1-c1ccccc1 | -5.88% | -14.5% | -1.11% | 103% | 96.6% | 1.95% | 4.32% |
| COc1ccc2[nH]c(C)c(CN3CCC(C)CC3)c(=O)c2c1 | 0.03% | -2.44% | -2.02% | 98.5% | 90.8% | 1.03% | 2.42% |
| CCn1c2ccccc2c2nnc(SCc3cc(=O)n4ccsc4n3)nc21 | -8.94% | 8.05% | -2.35% | 93.5% | 86.3% | 1.52% | 8.94% |
| Cc1ccc(C)c(N2CCN(c3ncnc4c3cnn4-c3ccccc3)CC2)c1 | -11.6% | -18.3% | 2.4% | 72.5% | 68.6% | 3.82% | 7.43% |
| COc1cc(CCC(=O)N2CCN(c3ccc(N4CCOCC4)nn3)CC2)cc(OC)c1OC | 7.64% | 14.6% | -1.86% | 106% | 112% | 0.43% | 4.7% |
| Cc1cc(NCc2ccc3c(c2)OCO3)n2nc(C)nc2n1 | -16.8% | -2% | -0.9% | 94.4% | 87.5% | 0.44% | -0.15% |
| Cc1ccc2c(c1)N(CCCC(=O)NCc1cccnc1)C(=O)CO2 | -13.3% | -16.3% | 0.96% | 95.6% | 99.1% | -0.1% | 0.98% |
| Cc1ccccc1-n1nc2c(c1NC(=O)COc1ccc(Cl)cc1)CS(=O)C2 (configuration not stated) | -5.57% | -3.5% | 0.22% | 98.3% | 92.6% | 1.46% | 1.42% |
| Cc1ccc2oc(=O)c3cnn(CC(=O)NC4CCCCC4C)c3c2c1 (configuration not stated) | -14% | -9.46% | -2.9% | 95.1% | 84.1% | 1.73% | 0.7% |
| Cc1cccc(-n2c(CNC(=O)c3ccccc3)nnc2SCC(=O)Nc2nccs2)c1 | 4.21% | 15.6% | -3.48% | 112% | 103% | 1.17% | 5.7% |
| CCN(CC)CCCNC(=O)c1cc(-c2ccc(O)cc2)on1 | -14.6% | 9.75% | -3.12% | 99.1% | 96.1% | 1.24% | 1.77% |
